# Experimental data taken from paper PMC2796831 (Integrative biology : quantitative biosciences from nano to …, 2009).
# Numbered stars: 1 amine (or outer) side, 2 acyl side, 3 side chain; on linkers, the order of the positions; unused ones are H or OH. Square brackets hold non-standard residues; d marks the D form. Peptide text beside a SMILES is read from it. * marks the point of attachment. X1 = CCN1C(=CC=CC=CC2=[N+](CCCCCC(=O)NCCN3C(=O)CC(*)C3=O)c3ccc(S(=O)(=O)[O-])cc3C2(C)C)C(C)(C)c2cc(S(=O)(=O)O)ccc21; Suc = O=C(CCC(=O)[*:2])[*:1]; Ahx = NCCCCCC(=O)O
# Tests used:
# [1] = test system: naïve athymic nude mice; experiment: Acute toxicity of unlabeled peptides after IV injection; format: in vivo; conditions: 5 µmol/kg IV, isoflurane anesthesia, unlabeled peptide
# [2] = test system: HT1080 xenografted mice; experiment: Confocal imaging of live mouse tissues after IV injection; format: in vivo; conditions: for Nuclear uptake in live tumor and tissues: 10 nmol IV, confocal stacks of live tissue, 30 minutes and 6 hours
# Outline: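 Xenografted HT1080 nude mice got 10 nmol Cy5-labelled peptide IV. Five minutes before sacrifice at 30 min or 6 h, they received IV Hoechst 33342 (250 µg) and rhodamine dextran (800 µg) to mark nuclei and blood pool. Organs were held on ice in HBSS and imaged unfixed by confocal microscopy within 30 min, as 3D stacks 5–60 µm deep. Excitation was 630, 405 and 535 nm.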
# [3] = Biodistribution; format: in vivo, mice; conditions: for Time for blood Cy5 fluorescence to decline to the same level: 10 nmol IV, blood from tail artery, average of three mice (Fig. 3B)
# Outline: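 Athymic nude mice carried HT1080 xenografts from 2 million cells injected into the mammary fat pad 5–7 days earlier. Each received 10 nmol Cy5-labelled peptide into the tail vein. Tail-artery blood in capillaries was imaged for Cy5 (640 nm excitation, 700 nm emission). At 30 min and 6 h, organ pieces were homogenised in 10 mM Tris pH 7.6 with 1% SDS, boiled, centrifuged and imaged frozen. Concentration came from tissue-specific spiked standard curves. SUV = (moles/g tissue)/(moles injected/body weight).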
# [4] = 10 nmol injection, assuming 20–25g mouse
# [5] = athymic nude, mouse, kidney, iv, 10 nmol
# [6] = athymic nude, mouse, liver, iv, 10 nmol
# [7] = athymic nude, mouse, tumor, iv, 10 nmol
SMILES,Acute effect [1],Nuclear uptake in live tumor and tissues [2],"Nuclear uptake in live tissues at 10 times the usual dose ([2]; 100 nmol or 5 µmol/kg IV, one mouse)","Tumor fluorescence signal (confocal) compared with CPP ([2]; HT1080 tumors, 30 minutes and 6 hours after 10 nmol IV (Fig. 5A, B))",Time for blood Cy5 fluorescence to decline to the same level [3] [min],"Final peptide concentration in kidney based on SUV [3, 4] [µmol/kg]","Tumor SUV compared with CPP ([3]; 30 minutes after 10 nmol IV, HT1080 tumor homogenate, n=4 ACPP, n=3 CPP)","Tumor uptake (SUV) relative to muscle ([3]; 6 hours after 10 nmol IV, HT1080 tumor)","tissue uptake dose at 0.5 h [3, 5] [%ID]","tissue uptake dose at 6 h [3, 5] [%ID]","tissue uptake dose at 0.5 h [3, 6] [%ID]","tissue uptake dose at 6 h [3, 6] [%ID]","SUV at 6 h [3, 7] [SUV]","tissue uptake at 6 h [3, 7] [%ID/g]","Final peptide concentration in liver based on SUV [3, 4] [µmol/kg]"
"CCN1C(=CC=CC=CC2=[N+](CCCCCC(=O)NCCN3C(=O)CC(SC[C@@H](NC(=O)[C@@H](CCCNC(=N)N)NC(=O)[C@@H](CCCNC(=N)N)NC(=O)[C@@H](CCCNC(=N)N)NC(=O)[C@@H](CCCNC(=N)N)NC(=O)[C@@H](CCCNC(=N)N)NC(=O)[C@@H](CCCNC(=N)N)NC(=O)[C@@H](CCCNC(=N)N)NC(=O)[C@@H](CCCNC(=N)N)NC(=O)[C@@H](CCCNC(=N)N)NC(=O)CNC(=O)[C@H](C)NC(=O)[C@H](CC(C)C)NC(=O)CNC(=O)[C@H](CC(C)C)NC(=O)[C@@H]4CCCN4C(=O)CCCCCNC(=O)[C@@H](CCC(=O)O)NC(=O)[C@@H](CCC(=O)O)NC(=O)[C@@H](CCC(=O)O)NC(=O)[C@@H](CCC(=O)O)NC(=O)[C@@H](CCC(=O)O)NC(=O)[C@@H](CCC(=O)O)NC(=O)[C@@H](CCC(=O)O)NC(=O)[C@@H](CCC(=O)O)NC(=O)CCC(=O)O)C(N)=O)C3=O)c3ccc(S(=O)(=O)[O-])cc3C2(C)C)C(C)(C)c2cc(S(=O)(=O)O)ccc21 (stereo partly drawn) [ACPP, succinyl-e8-(x)-PLGLAG-r9-c(Cy5)-NH2] (Suc-[dE][dE][dE][dE][dE][dE][dE][dE][Ahx]PLGLAG[dR][dR][dR][dR][dR][dR][dR][dR][dR][dC](X1)-NH2)",no acute effect,below the detection limit,no detectable nuclear uptake in any tissue,about four times higher,30,8 to 17,slightly but not significantly greater,roughly 4 fold,28,48,21,33,174,1.7,
"CCN1C(=CC=CC=CC2=[N+](CCCCCC(=O)NCCN3C(=O)CC(SC[C@@H](NC(=O)[C@@H](CCCNC(=N)N)NC(=O)[C@@H](CCCNC(=N)N)NC(=O)[C@@H](CCCNC(=N)N)NC(=O)[C@@H](CCCNC(=N)N)NC(=O)[C@@H](CCCNC(=N)N)NC(=O)[C@@H](CCCNC(=N)N)NC(=O)[C@@H](CCCNC(=N)N)NC(=O)[C@@H](CCCNC(=N)N)NC(=O)[C@H](N)CCCNC(=N)N)C(N)=O)C3=O)c3ccc(S(=O)(=O)[O-])cc3C2(C)C)C(C)(C)c2cc(S(=O)(=O)O)ccc21 (stereo partly drawn) [CPP, r9-c(Cy5)-NH2]",,below the detection limit,,,3,,,,8,9,90,84,,,8 to 17
